ZTA DNA inh: ZTA (EBV) inhibition in EBNA-1 counter-screen; P03206; ZTA-DNA binding, fluorescence polarization; inhibition, % at 11 µM; 320,000 compounds, 0.15% hits; AID 2234; in the data active means inhibition above about 33%
Target sequence (P03206 whole entry, looked up): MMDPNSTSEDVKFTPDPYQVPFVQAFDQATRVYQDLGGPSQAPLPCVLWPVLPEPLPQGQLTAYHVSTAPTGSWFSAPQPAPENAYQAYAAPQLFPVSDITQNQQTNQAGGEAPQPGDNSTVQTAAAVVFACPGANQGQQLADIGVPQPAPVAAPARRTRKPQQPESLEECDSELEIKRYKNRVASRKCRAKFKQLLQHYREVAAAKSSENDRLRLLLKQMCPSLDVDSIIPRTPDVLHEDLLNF
UBC13 inh: human UBC13 polyubiquitination inhibition; UBC13 polyubiquitin chain formation, TR-FRET; inhibition, % at 20 µM; 330,000 compounds, 0.47% hits; AID 485273; in the data active means inhibition above about 45%, passing the limit was not always enough
Target sequence (P61088 whole entry, looked up): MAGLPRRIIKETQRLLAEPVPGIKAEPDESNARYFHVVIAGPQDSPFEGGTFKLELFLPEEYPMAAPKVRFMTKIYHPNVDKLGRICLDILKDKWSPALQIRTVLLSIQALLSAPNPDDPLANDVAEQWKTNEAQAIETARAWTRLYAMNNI
PfM18AAP inh-1: blocks P. falciparum M18 aspartyl aminopeptidase. recombinant PfM18AAP, H-Glu-NHMec fluorogenic cleavage. inhibition, % at 7.35 µM. 290,000 compounds, 1.2% hits;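 active means inhibition above the campaign mean inhibition over all tested compounds plus 3 SD, cut at about 28% in these data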;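 further: 0% = plate median of test compound wells and 100% = 2 mM ZnCl2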
EBNA-1 inhibitor: blocks EBNA-1 binding to DNA; inhibition, % at 14.8 µM; AID 1950; EBNA-1 DNA binding, fluorescence polarization; 300,000 compounds, 0.34% hits; in the data active means inhibition above about 28%
Apaf1 inhib: inhibitors of human Apaf-1 apoptosome. reconstituted apoptosome caspase-3 activity, DEVD-Rh110 fluorescence. 330,000 compounds, 0.71% hits. inhibition, % at 20 µM. O14727; active means inhibition of at least 40% at 20 µM;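 further: plate controls were DMSO wells for no effect and DEVD-CHO caspase inhibitor wells for full effect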
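detection = Rh110 fluorescence intensity | test system = biochemical Apaf-1 apoptosome reconstitution | also added = cytochrome c and DEVD-Rh110 substrate | schedule = 30 min plus 50 min, RT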
PfG6PD inh: PfG6PD (Plasmodium falciparum) enzyme inhibition | PfGluPho enzyme, NADPH resazurin-diaphorase fluorescence | 350,000 compounds, 0.78% hits | inhibition, % at 20 µM;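 active means inhibition reaching at least a set limit at 20 µM in the primary screen, cut at about 59% in these data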;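 further: 0% = DMSO wells with substrate and 100% = DMSO wells lacking glucose-6-phosphate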
PfM18AAP inh-2: PfM18AAP inhibition, confirmation; 2,400 compounds, 28% hits; inhibition, % at 7.35 µM; shares compounds with PfM18AAP inh-1; AID 2170; recombinant PfM18AAP, H-Glu-NHMec fluorogenic cleavage;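 active means mean inhibition over replicate wells above the hit cutoff set for the earlier primary screen, cut at about 29% in these data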;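 further: 0% = median of test compound wells and 100% = 2 mM ZnCl2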
CTSL1 counter: Cathepsin L (human) inhibition, confirmation; purified cathepsin L1, Z-Leu-Arg-MCA fluorescence; 2,400 tested, under 10 active; shares compounds with PfM18AAP inh-1; inhibition, % at 5.96 µM;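 active means average inhibition across replicates above the hit cutoff set in the earlier primary screen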;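 further: 0% = median of test compound wells and 100% = Z-Phe-Ala-diazomethylketone 1 µM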
* hit, by the source's call; ? = inconclusive; . = not tested or not shown. Compounds with a hit are over-represented: about 2.9% of the library has one in this group of screens.

SMILES	ZTA DNA inh	UBC13 inh	PfM18AAP inh-1	EBNA-1 inhibitor	Apaf1 inhib	PfG6PD inh	PfM18AAP inh-2	CTSL1 counter
CC1(C)Cc2c(sc(NC(=O)C(=O)NCCCN3CCOCC3)c2C#N)CO1	5	-11	49*	3	3	23	-4	4
CCOc1ccc(N2CC(C(=O)Nc3cccc(S(=O)(=O)NC4=NCCC4)c3)CC2=O)cc1 (stereo unspecified)	-10	19	1	0	-17	5	.	.
COc1cc(/C=N/Nc2nc3ccccc3o2)cc(OC)c1O	6	-6	43*	7	-7	34	23	4
CCOc1cc(CNCc2ccccc2)ccc1OCc1ccc(Cl)cc1	-12	27	6	-7	26	19	.	.
CC[C@H]1CCCCc2ccccc2[C@@H](C(=O)C[C@@H](O)CC(C)=O)OC1=O	.	-4	.	.	-12	-11	.	.
Cc1onc(C(=O)NN)c1C(=O)Nc1ncc(C(F)(F)F)cc1Cl	-5	0	55*	-6	-6	6	-36	-5
Cc1ccc(NCC(=O)Nc2cccc(S(=O)(=O)N(C)C)c2)cc1S(=O)(=O)N1CCCCCC1	3	2	.	5	14	-5	.	.
N#Cc1c(NC(=O)CSc2ncn[nH]2)sc2c1CCCCC2	-7	10	32*	4	-8	-28	-31	2
CC(C)c1ccc(OCc2ccc(C(=O)N3CCCC3)o2)cc1	-26	2	-1	-5	25	-1	.	.
O=C(NNc1nc2ccccc2nc1C(F)(F)F)c1ccccc1	4	2	34*	-1	1	3	-3	1
COc1ccc(-n2ncc3c(=O)n(CC(=O)Nc4ccc5c(c4)OCCO5)cnc32)cc1	9	21	-1	-3	1	-18	.	.
Cc1c(C(=O)NCc2n[nH]c(=S)n2-c2ccc(F)cc2)cccc1[N+](=O)[O-]	8	-9	33*	-11	3	35	8	2
CC(C)N(Cc1ccccc1)C(=O)COC(=O)c1ccc(O)cc1	0	3	.	.	2	-26	.	.
Cc1ccc(C)c(N)c1	-21	-11	.	.	-3	-2	.	.
O=C(NN=C1CCCCCC1)c1ccc2c(c1)OCO2	0	2	18	-5	0	8	.	.
CC1CN(S(=O)(=O)c2cc(C(=O)NCCCN3CCCC3=O)ccc2Cl)CC(C)O1 (stereo unspecified)	.	-6	.	.	-3	-4	.	.
CCC(CC)c1nnc(NC(=O)CCc2ccccc2OC)s1	-8	1	-1	5	7	-2	.	.
Cc1ccc(C)c(C(=O)n2cnnc2N)c1	-14	-9	35*	7	-1	-6	51*	-2
COc1cccc(C(=O)n2cnnc2N)c1OC	6	8	56*	-2	-21	-1	51*	-3
O=C(Cn1cncn1)NCc1ccccc1Br	-18	-14	1	-8	-4	-16	.	.
Cc1cc2oc(=O)sc2cc1NS(=O)(=O)c1ccccc1	7	6	36*	-1	3	26	-30	0
CCOc1ccc(S(=O)(=O)N2CCOCC2)cc1NC(=O)CCN1C(=O)NC2(CCCC2)C1=O	.	.	.	.	.	8	.	.
O=C(Nc1ccc2c(c1)OCCO2)NC1(C(F)(F)F)Oc2ccccc2O1	-11	2	59*	3	4	19	16	5
Cc1ccc(C(=O)n2cnnc2N)cc1	-4	2	41*	-4	2	-2	47*	-3
COc1cc(/C=N/Nc2cc(C)nc(NS(=O)(=O)c3ccccc3)n2)ccc1O	1	1	32*	-2	5	-7	-23	-6
Nc1c(C(=O)Nc2ccc(Cl)cc2)sc2nc(N3CCOCC3)c3c(c12)CCCC3	17	?	42*	8	4	44	0	0
CC(=O)Nc1cccc(NC(=O)CSc2ccc(-c3ccco3)nn2)c1	-4	3	-9	11	-13	15	.	.
Nc1ccc2nc3c(=O)n(CCc4ccccc4)c(=O)[nH]c3nc2c1	-7	-241	17	-13	10	40	.	.
